# Measurements: ChEMBL document CHEMBL4196123, “Discovery of an Orally Bioavailable Dual PI3K/mTOR Inhibitor Based on Sulfonyl-Substituted Morpholinopyrimidines” (ACS Med Chem Lett, 2018)
# Experiments:
# [1] = molecular target: Serine/threonine-protein kinase mTOR (Homo sapiens, UniProt P42345); experiment: Inhibition of recombinant human GST-tagged mTOR catalytic domain (1360 to 2549 residues) expressed in baculovirus expression system using GFP-4EBP1 as substrate measured after 1 hr by Lathascreen method
# [2] = Clearance in CD1 mouse at 5 mg/kg, iv by LC-MS/MS analysis; assay type: ADME, organism-based; conditions: in vivo
# T47D = experiment: Antiproliferative activity against human T47D cells harboring PI3KCA H1047R mutant after 72 hrs by MTT assay; assay type: functional, cell-based
# [3] = Half life in CD1 mouse at 5 mg/kg, iv by LC-MS/MS analysis; assay type: ADME, organism-based; conditions: in vivo
# [4] = AUClast in CD1 mouse at 5 mg/kg, iv by LC-MS/MS analysis; assay type: ADME, organism-based; design: dose 5 mg/kg, time 0 - last, route intravenous; conditions: in vivo
# Cytochrome P450 3A4 = Cytochrome P450 3A4 (Homo sapiens, UniProt P08684); experiment: Inhibition of CYP3A4 in human liver microsomes using testosterone as substrate pretreated for 5 mins followed by NADPH addition and measured after 5 mins by LC-MS analysis; assay type: ADME
# Mus musculus = experiment: Toxicity in Balb/c nu/nu mouse xenografted with human HT-29 cells harboring PIK3CA P449T mutant assessed as survival at 7.5 mg/kg, po administered daily via gavage for 27 days measured post last dose; assay type: organism-based; conditions: in vivo, 648 h
# In short: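 Balb/c nu/nu mice carrying HT-29 xenografts (PIK3CA P449T), dosed by daily oral gavage for 27 days starting when mean tumor size was about 240 mm³, alongside a vehicle group. Survival was recorded after the 27-day treatment. Body weight change was measured over time. n = 6 per group, mean ± SEM, Dunnett's multiple comparison test.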
# [5] = Oral bioavailability in CD1 mouse at 10 mg/kg administered via gavage by LC-MS/MS analysis; assay type: ADME, organism-based; conditions: in vivo
# Cytochrome P450 2D6 = Cytochrome P450 2D6 (Homo sapiens, UniProt P10635); experiment: Inhibition of CYP2D6 in human liver microsomes using bufuralol as substrate pretreated for 5 mins followed by NADPH addition and measured after 10 mins by LC-MS analysis; assay type: ADME
# [6] = Volume of distribution at steady state in CD1 mouse at 5 mg/kg, iv by LC-MS/MS analysis; assay type: ADME, organism-based; conditions: in vivo, read-out: Vdss
# Chain of Cytochrome P450 2D6 (P10635 whole entry): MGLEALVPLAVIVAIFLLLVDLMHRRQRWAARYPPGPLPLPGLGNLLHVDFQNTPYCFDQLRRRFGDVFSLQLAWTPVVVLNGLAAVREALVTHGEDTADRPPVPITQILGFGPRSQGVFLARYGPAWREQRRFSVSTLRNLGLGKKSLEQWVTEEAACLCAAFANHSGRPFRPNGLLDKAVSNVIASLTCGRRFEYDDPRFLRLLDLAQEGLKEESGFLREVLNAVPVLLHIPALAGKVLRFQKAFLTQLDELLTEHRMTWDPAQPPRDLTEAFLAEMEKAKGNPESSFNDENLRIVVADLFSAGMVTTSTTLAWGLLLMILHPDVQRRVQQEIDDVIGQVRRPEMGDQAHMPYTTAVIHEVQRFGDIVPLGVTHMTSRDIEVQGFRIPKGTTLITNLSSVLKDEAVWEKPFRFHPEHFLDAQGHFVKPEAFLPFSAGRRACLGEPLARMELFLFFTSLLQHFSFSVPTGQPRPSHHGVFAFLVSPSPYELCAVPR
# Chain of Cytochrome P450 3A4 (P08684 whole entry): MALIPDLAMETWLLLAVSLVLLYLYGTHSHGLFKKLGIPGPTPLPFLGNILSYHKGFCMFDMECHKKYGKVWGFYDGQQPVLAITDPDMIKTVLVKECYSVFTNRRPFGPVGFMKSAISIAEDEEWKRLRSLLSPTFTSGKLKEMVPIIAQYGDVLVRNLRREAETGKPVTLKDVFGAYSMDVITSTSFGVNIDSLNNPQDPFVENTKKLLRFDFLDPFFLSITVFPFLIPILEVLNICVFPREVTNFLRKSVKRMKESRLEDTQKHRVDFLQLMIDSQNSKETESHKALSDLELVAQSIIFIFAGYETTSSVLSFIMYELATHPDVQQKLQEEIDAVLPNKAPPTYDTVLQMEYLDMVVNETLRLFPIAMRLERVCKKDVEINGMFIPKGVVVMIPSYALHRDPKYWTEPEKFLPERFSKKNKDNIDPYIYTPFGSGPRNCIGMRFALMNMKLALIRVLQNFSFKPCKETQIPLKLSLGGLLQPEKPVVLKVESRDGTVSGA
smiles,measurement,setting,value
C[C@H]1COCCN1c1nc(-c2cnc(N)cc2F)cc(C2(S(C)(=O)=O)CC2)n1,IC50,[1],0.186 µM
same,clearance,[2],0.912 L/h/kg
same,IC50,T47D,0.03 µM
same,half-life,[3],1.59 h
same,AUC(0-t),[4],5.44 µg·h/mL
same,IC50,Cytochrome P450 3A4,> 10 µM
same,Activity,Mus musculus,Non-Toxic
same,bioavailability,[5],94.6%
same,IC50,Cytochrome P450 2D6,> 10 µM
same,Vd,[6],1.4 L/kg
